The values below come from ChEMBL document CHEMBL1135827, “Enhancement of nucleoside cytotoxicity through nucleotide prodrugs” (J Med Chem, 2002).

Data set [1] has as its system CCRF-CEM. Kind of data set: Percent control of protein synthesis in CEM cells. Type of data set: functional, Homo sapiens. Summed up: (§1)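 CEM cells (RPMI 1640, 10% FBS) incubated with 29 μM or 35 μM compound (± 10 μM dCF). [3H]thymidine, [3H]uridine or [3H]leucine added 30 min after drug; samples at 1, 2 and 4 h after label. Acid-precipitable radioactivity measured; RNA taken as total acid-precipitable minus alkali-stable/acid-precipitable (DNA) fraction. Expressed as percent of control; repeated twice.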

The subject of data set [2] is CCRF-CEM. Kind of data set: Percent control of DNA synthesis in CEM cells. Type of data set: functional, Homo sapiens. An outline of the steps: as §1
For data set [3], the system named is CCRF-CEM. The data set can be described thus: Percent control of RNA synthesis in CEM cells. Type of data set: functional, Homo sapiens. Summed up: as §1
In data set [4] the target is T1, DNA polymerase alpha catalytic subunit (Homo sapiens, UniProt P09884).
T1 sequence (P09884 whole entry): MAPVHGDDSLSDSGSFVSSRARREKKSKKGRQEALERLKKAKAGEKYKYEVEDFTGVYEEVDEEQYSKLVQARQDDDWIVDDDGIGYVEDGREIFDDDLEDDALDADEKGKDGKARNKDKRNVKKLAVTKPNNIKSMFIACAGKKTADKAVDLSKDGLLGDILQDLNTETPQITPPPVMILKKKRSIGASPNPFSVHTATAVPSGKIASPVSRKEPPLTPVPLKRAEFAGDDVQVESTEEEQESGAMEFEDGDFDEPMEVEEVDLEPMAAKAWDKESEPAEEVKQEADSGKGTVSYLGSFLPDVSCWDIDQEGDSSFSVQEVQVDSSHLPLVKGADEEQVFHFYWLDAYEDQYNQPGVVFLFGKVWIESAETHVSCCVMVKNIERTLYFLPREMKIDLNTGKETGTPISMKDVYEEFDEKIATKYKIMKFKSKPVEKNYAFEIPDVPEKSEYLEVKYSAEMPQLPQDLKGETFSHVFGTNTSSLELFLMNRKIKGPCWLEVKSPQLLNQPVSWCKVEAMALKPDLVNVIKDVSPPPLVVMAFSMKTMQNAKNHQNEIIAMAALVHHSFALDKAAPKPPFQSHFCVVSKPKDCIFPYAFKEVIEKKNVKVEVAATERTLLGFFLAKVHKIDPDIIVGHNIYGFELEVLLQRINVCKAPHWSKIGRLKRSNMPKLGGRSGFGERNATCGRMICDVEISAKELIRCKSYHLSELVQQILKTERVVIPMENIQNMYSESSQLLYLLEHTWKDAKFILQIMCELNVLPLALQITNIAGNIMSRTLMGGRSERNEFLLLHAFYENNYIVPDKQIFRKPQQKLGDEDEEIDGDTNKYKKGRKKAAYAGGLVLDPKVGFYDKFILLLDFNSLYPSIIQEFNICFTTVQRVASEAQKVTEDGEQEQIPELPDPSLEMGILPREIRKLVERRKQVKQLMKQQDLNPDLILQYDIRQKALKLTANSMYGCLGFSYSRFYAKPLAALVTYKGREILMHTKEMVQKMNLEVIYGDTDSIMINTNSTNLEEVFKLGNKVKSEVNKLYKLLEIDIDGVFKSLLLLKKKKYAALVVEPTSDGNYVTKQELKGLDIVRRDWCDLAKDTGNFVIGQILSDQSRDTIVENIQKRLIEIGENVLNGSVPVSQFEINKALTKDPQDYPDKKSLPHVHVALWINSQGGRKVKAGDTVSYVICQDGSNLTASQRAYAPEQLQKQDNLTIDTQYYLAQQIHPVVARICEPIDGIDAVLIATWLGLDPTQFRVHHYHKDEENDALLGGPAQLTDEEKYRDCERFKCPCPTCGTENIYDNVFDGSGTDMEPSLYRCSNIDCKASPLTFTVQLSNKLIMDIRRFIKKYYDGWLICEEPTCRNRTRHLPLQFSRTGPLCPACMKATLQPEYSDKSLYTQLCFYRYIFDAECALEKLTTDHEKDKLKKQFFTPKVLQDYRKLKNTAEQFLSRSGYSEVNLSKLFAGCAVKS
The data set can be described thus: Ability to inhibit the incorporation of dATP into DNA by DNA polymerase alpha. Summed up: (§2)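 DNA polymerase α purified 52-fold from CEM cells (specific activity 120 nmol/mg/hr). 50 μL reactions: 50 mM Tris pH 8.0, 1 mg/mL BSA, 10 mM MgCl2, 1 mM DTT, 100 μg/mL activated DNA, 100 μM each dTTP and dCTP, 10 μM [3H]dGTP, dATP 0–100 μM. 1 h at 37 °C; TCA/ethanol-washed glass-fiber filters counted. Ki from slopes of Lineweaver–Burk lines vs inhibitor, three inhibitor concentrations.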

Substrate in data set [5]: Nc1ncnc2c1ncn2[C@H]1C[C@H](O)[C@@H](COP(=O)(O)OP(=O)(O)OP(=O)(O)O)O1
The data set can be described thus: Km value with DNA polymerase alpha. Type of data set: functional. An outline of the steps: as §2

Broadly, the Ki is the equilibrium dissociation constant of an inhibitor or competing ligand from its target. A high value points to weaker binding. Usually Km stands for the substrate concentration at which the rate is half of its maximum.

`CC(C)(C)C(=O)OCOP(=O)(OCOC(=O)C(C)(C)C)OC[C@H]1O[C@@H](n2nnc3c(N)ncnc32)C[C@H]1O.OC[C@H]1O[C@@H](n2cnc3c2NC=NC[C@H]3O)C[C@@H]1O`: the Control in the data set on CCRF-CEM [1] is recorded as 98%; with CCRF-CEM [2] it was 11%; with CCRF-CEM [3], 3%.
Turning to `CC(C)(C)C(=O)OCOP(=O)(OCOC(=O)C(C)(C)C)OC[C@H]1O[C@@H](n2c(Br)nc3c(N)ncnc32)C[C@@H]1O`, the Control with CCRF-CEM [1] is on record as 94%; in the data set with CCRF-CEM [2], 53%; with CCRF-CEM [3] it was 14%.
Consider `CC(C)(C)C(=O)OCOP(=O)(OCOC(=O)C(C)(C)C)OC[C@H]1O[C@@H](n2nnc3c(N)ncnc32)C[C@H]1O`, for which the Control is 95% in the data set on CCRF-CEM [1], 11% in the data set with CCRF-CEM [2] and 3% in the data set on CCRF-CEM [3]. The Ki in data set [4] was determined as 156 µM.

B1: DNA polymerase alpha catalytic subunit (Homo sapiens), P09884 (protein)
chain: T1 sequence (P09884 whole entry)
In the case of B1, the Michaelis-Menten constant (Km) in data set [5] turned out to be 4 µM.
